PfHsp90 yeast 2: growth inhibition of PfHsp90-expressing yeast, primary screen, antimalarial PfHsp90 inhibitor project, S. cerevisiae, BacTiter-Glo luminescence, single point, set 2; BacTiter-Glo ATP, 48 h; yeast lacking PDR1 and PDR3 efflux regulators; inhibition, % at 9.4 µM; 0.32% of 310,000 active; AID 504621, 2011;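 active = every replicate shows inhibition above about 80%, whatever the replicate mean, limit read from the data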;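 note: 0% = DMSO neutral controls and 100% = 20 µM radicicol positive controls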
DENV2 CPE: inhibitors of DENV2 cytopathic effect, primary screen, cell-based, plate reader, single concentration. 1.7% of 350,000 active. CPE inhibition, % at 9.99 µM. AID 651640, 2012. DENV2-infected cells, cytopathic effect rescue; in the data active = CPE inhibition above about 20%, passing the limit was not always enough; tested in BHK-21 cells;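 note: 0% = median of neutral control wells and 100% = median of positive control wells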
Cneo AK release: Cryptococcus neoformans cell lysis inducers, primary screen, AK release luminescence, single concentration; lysis activity, % at 15 µM; C. neoformans lysis, adenylate kinase release luminescence, 4 h; normalised: neutral wells 0, clomiphene wells 100; 0.2% of 360,000 active;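 active = mean lysis activity across replicates of at least 80%, whatever share of replicates individually reach that level; inactive = mean lysis activity below 80%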
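Assay system: log-phase C. neoformans yeast / Quantity: yeast cell density of 5 × 10^6 cells/mL / Medium: fresh YPD growth medium / Compound: single dose / Timing: static 4 h at 37 °C with compound, 1 h detection / Measured by: adenylate kinase release luminescence / Read-out: lysis from increased AK signal / Benchmarks: Clomiphene as positive lysis control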
Ecoli rRNA inh: reduced GFP signal of wild-type E. coli, primary screen, bacterial rRNA inhibitor project, GFP/RFP fluorescence, OD600, single point; GFP signal change (wild-type ribosome), % (concentration not given with the values); E. coli WT GFP vs humanized-ribosome RFP mutants, 24 h; hits give low values; DMSO median 0, no signal -100; 1.6% of 350,000 active;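 active = significant combined selectivity score with lowered wild-type GFP, culture density cut under 30%, mutant RFP and density less affected; inactive = any of these conditions unmet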
S100A4 inh HTS: inhibitors of S100A4-myosin IIA peptide binding, primary screen, biochemical, fluorescence polarization, TAMRA-MyoIIA peptide. Protein S100-A4 (Homo sapiens), P26447. inhibition, % at 10.7 µM. 0.14% of 360,000 active. AID 652163, 2013;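 active = mean inhibition of at least 70% across replicates, with every replicate also reaching that level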
Target sequence (P26447 whole entry, looked up): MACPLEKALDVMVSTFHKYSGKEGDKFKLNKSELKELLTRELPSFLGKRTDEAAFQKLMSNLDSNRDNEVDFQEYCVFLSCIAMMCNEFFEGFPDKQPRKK
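assay system = human S100A4 monomer with TAMRA-labelled myosin IIA peptide | also added = labelled myosin peptide probe, 5 nM | incubation = 5 min between mix addition and reading | control set = DMSO and TFP controls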
AF4-AF9 inh: inhibitors of AF4 peptide binding to AF9, primary screen, biochemical, AlphaScreen, biotin-AF4 peptide, FLAG-AF9, single point | Protein AF-9 (Homo sapiens), P42568 | inhibition, % at 10 µM | 0.47% of 350,000 active;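 active = every replicate reaching a set inhibition limit, whatever the replicate mean, cut at about 25% in these data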;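 note: 0% = plate neutral control median and 100% = total signal loss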
* hit, by the source's call; ? = inconclusive; . = not tested or not shown; ! = not confirmed by another sample. Hits are enriched below; roughly 3.2% of the tested compounds scored in any of these assays.

SMILES	PfHsp90 yeast 2	DENV2 CPE	Cneo AK release	Ecoli rRNA inh	S100A4 inh HTS	AF4-AF9 inh
C[C@H](CO)N1C[C@H](C)[C@@H](CN(C)Cc2ccncc2)Oc2ccc(N(C)C)cc2C1=O	.	47*	5	3	1	-3
COc1ccc(N2C(=O)C(CC(N)=O)N(NC(=O)c3cccc(OC)c3)C2=S)cc1 (configuration not stated)	2	31*	.	2	-6	-1
CC(/C=C1\SC(=S)N(NC(=O)c2ccc(O)cc2)C1=O)=C\c1ccccc1	-33	-8	.	-25*	3	-7
C[C@@H]1CN([C@H](C)CO)C(=O)c2cc(C#CC3CC3)cnc2O[C@H]1CN(C)C(=O)Cc1ccccn1	.	-6	-9	2	5	-3
C[C@@H]1CN([C@H](C)CO)C(=O)Cc2cc(NC(=O)Nc3ccccc3)ccc2O[C@@H]1CN(C)Cc1ccc(C(=O)O)cc1	.	?	-1	.	11	-2
Cc1ccc(CN=c2c([N+](=O)[O-])nn(-c3cccc(C)c3)n2O)cc1	-9	-4	.	-2	-6	16
O=C(c1ccncc1)N1CC2(C1)[C@H](c1ccccc1)[C@H](CO)N2C(=O)CC1CC1	.	-1	.	3	.	0
O=C(NCCc1ccccc1)c1ccc2c(c1)S(=O)(=O)c1ccccc1C2=O	14	1	-3	-23*	-4	2
CO[C@@H]1CN(C)C(=O)c2cc(NC(=O)Nc3cc(F)ccc3F)ccc2OC[C@H](C)N(C(=O)c2ccccn2)C[C@H]1C	.	.	-9	-4	26	.
CN(C)CC(=O)N1[C@H](CO)[C@@H](c2ccccc2)C12CN(CC1CCOCC1)C2	.	20*	.	1	2	-1
CC1(C(=O)c2ccccc2)C2c3c(ccc4ccccc34)OC(=O)C21C(=O)N1CCOCC1 (configuration not stated)	105*	.	.	.	.	.
CN1C(C(=O)Nc2cccc(O)c2)=CC(c2cccs2)=NS1(=O)=O	-12	-2	3	-11	-3	27*
O=C(NCCCCc1ccccc1)c1ccc(Br)cc1	112*	-1	-2	6	0	-1
Cc1cc(=O)n2[nH]cc(-c3ccccc3)c2n1	14	-2	-2	-7	1	3
COc1cccc(S(=O)(=O)N(C)C[C@H]2Oc3cc(C#CCN(C)C)ccc3S(=O)(=O)N([C@H](C)CO)C[C@@H]2C)c1	.	10	4	-1	-2	5
C[C@@H]1CN([C@H](C)CO)C(=O)c2cc(/C=C/c3ccccc3)cnc2O[C@@H]1CN(C)C(=O)c1cnccn1	.	16	-8	4	2	0
Cc1noc(C)c1NC(=O)Nc1ccc2c(c1)C(=O)N([C@@H](C)CO)C[C@@H](C)[C@@H](CN(C)C)OCCCC[C@@H](C)O2	.	84*	2	-1	9	-1
COc1ccc2c3c([nH]c2c1)[C@@H](CO)N(C(=O)Nc1cccc(F)c1)CC31CCN(CC2CC2)CC1	.	-9	.	-1	0	25*
C[C@@H]1CCCCO[C@@H](CN(C)Cc2ccc3c(c2)OCO3)[C@H](C)CN([C@@H](C)CO)C(=O)c2cc(NS(=O)(=O)c3cccs3)ccc2O1	.	112*!	37	2	.	.
COc1ccc2c3c([nH]c2c1)[C@H](CO)N(C)CC31CN(C(=O)C2CC2)C1	.	45*	.	3	2	0
C[C@H](CO)N1C[C@H](C)[C@H](CN(C)Cc2ccc(C(=O)Nc3ccccc3N)cc2)Oc2ccc(NC(=O)Cc3ccccc3)cc2CC1=O	.	32*	.	-4	-1	-7
CCOC(=O)C1=CC[C@H]2c3c(c4ccc(OC)cc4n3C)C(=O)C1N2S(=O)(=O)c1ccc(C)cc1	-11	31*	0	-2	-1	-2
CC1CC(C)CN(C(=O)C2CC(=O)N(c3ccc4c(c3)OCCO4)C2)C1 (configuration not stated)	16	3	0	7	1	2

Bioassay records (PubChem)
